Screening results (PubChem)
Beta2AR agonist – agonists of human beta-2 adrenergic receptor inducing internalization. P07550. Am2.2-beta2AR cells, FAP receptor internalization, flow cytometry. response, % (test concentration not listed). 340,000 tested, 0.43% active;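 active means response above a set limit, near 3 SD of response in nonfluorescent compounds, cut at about 42% in these data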
Target sequence (P07550 whole entry, looked up): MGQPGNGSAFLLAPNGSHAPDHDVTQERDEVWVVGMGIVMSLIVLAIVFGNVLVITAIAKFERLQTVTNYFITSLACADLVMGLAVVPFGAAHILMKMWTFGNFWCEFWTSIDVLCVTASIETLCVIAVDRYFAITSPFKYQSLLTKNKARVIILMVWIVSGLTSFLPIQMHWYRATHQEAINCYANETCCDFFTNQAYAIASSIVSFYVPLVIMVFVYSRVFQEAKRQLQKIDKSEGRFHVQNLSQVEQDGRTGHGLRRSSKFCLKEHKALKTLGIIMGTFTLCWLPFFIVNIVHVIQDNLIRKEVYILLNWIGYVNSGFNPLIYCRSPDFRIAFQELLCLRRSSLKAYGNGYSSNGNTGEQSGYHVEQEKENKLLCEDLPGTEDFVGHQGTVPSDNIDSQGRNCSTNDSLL
MC4R antag cAMP – antagonists of human melanocortin 4 receptor (MC4R). MC4R-expressing cells, MTII-stimulated cAMP, LANCE TR-FRET. inhibition, % at 6.5 µM. 360,000 tested, 0.48% active. P32245. AID 540295;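 active means inhibition above its plate's cutoff, the mean of tested wells on that plate plus 3 SD, cut at about 29% in these data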
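System: U2OS cells stably expressing human melanocortin 4 receptor (MC4R). Reagent: Melanotan II challenge after compound preincubation. Doses: 6.5 µM. Times: 30-min compound, 1-h challenge, 1-h detection, room temperature. Measured by: TR-FRET with Eu-cAMP and labeled anti-cAMP, 671 nm. Replicates: singlicate.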
TAAR1 agonist – human TAAR1 agonism; Q96RJ0; CHO RD-HGA16 TAAR1, Fluo-8 calcium fluorescence; vehicle wells 0%, saturating PEA agonist 100%; activation, % at 3 µM; 360,000 tested, 0.99% active;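 active means activation above the mean activation of all test compounds in the run plus 3 SD, cut at about 38% in these data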
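System: CHO-derived RD-HGA16 cells with stable Gα16 and human TAAR1. Times: 17-24 h plating, Fluo-8 75 min 37 °C, 30 min RT. Measured by: calcium-sensitive Fluo-8 signal, excitation 470-495, emission 515-575 nm. Read-out basis: % activation relative to PEA EC100 response. Control set: DMSO and PEA EC100. Repeats: no replicates (n 1).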
TAAR1 antagonist – antagonists of human TAAR1 | CHO RD-HGA16 TAAR1, Fluo-8 calcium fluorescence, antagonist | Q96RJ0 | inhibition, % at 3 µM | 360,000 tested, 1.5% active | AID 624466;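 active means inhibition above a per-plate cutoff, the mean inhibition of test compounds on that plate plus 3 SD, cut at about 49% in these data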
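Test system – hTAAR1-expressing CHO RD-HGA16 cells, Gα16-coupled · Also added – β-PEA at EC80 concentration, post-compound challenge · Compound – 3 µM, single point · Incubation – dye loading 75 min at 37 °C, then 30 min room temperature · Measured by – Fluo-8 intracellular calcium dye fluorescence, real-time kinetic reads · Benchmarks – vehicle and agonist controls · Replicates – singlicate, one well per test compound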
MC4R ag barr – human MC4R agonism via beta-arrestin; P32245; U2OS MC4R beta-arrestin complementation, luminescence; percent of melanotan II response, DMSO zero; activation, % at 8.9 µM; 360,000 tested, 0.98% active; AID 540308;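 active means activation above a per-plate cutoff, the mean activation of sample wells on that plate plus 3 SD, cut at about 8% in these data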
m5-HT2A agonist – activates the mouse 5-HT2A serotonin receptor. 360,000 tested, 0.66% active. activation, % at 7.6 µM. CHO-K1 mHTR2A beta-arrestin complementation, luminescence; percent of 30 µM serotonin response. P35363;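 active means activation above a run cutoff, the mean activation of all tested compounds plus 3 SD, cut at about 14% in these data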
cAMP nonselect – counter-screen for MC4R antagonists: nonselective cAMP signaling inhibitors; inhibition, % at 6.5 µM; AID 602193; shares compounds with MC4R antag cAMP; parental U2OS, forskolin cAMP, LANCE TR-FRET; 1,600 tested, 26% active;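 active means mean inhibition over triplicates above the low-control well mean plus 3 SD, set per campaign, cut at about 13% in these data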;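 further: signal is single emission at 671 nm which falls as cellular cAMP rises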
MC4R cAMP antag – human MC4R cAMP antagonism confirmation; shares compounds with MC4R antag cAMP; MC4R-expressing cells, MTII-stimulated cAMP, TR-FRET; inhibition, % at 6.5 µM; 1,600 tested, 27% active; AID 602195; in the data active means inhibition above about 29%
Hits are given with their value; 0 = inactive; - = no result shown. Compounds with a hit are over-represented: about 4.3% of the library has one in this group of screens.

SMILES	Beta2AR agonist	MC4R antag cAMP	TAAR1 agonist	TAAR1 antagonist	MC4R ag barr	m5-HT2A agonist	cAMP nonselect	MC4R cAMP antag
COC(=O)c1cc2c(c3c4cc(F)ccc4n(S(=O)(=O)c4ccccc4)c13)C(=O)N(Cc1ccco1)C2	-	-	0	0	-	-	-	-
O=CNc1cc(-c2cccc(O)c2)cn2c(-c3ccc(F)cc3)cnc12	-	0	0	0	0	0	-	-
CCCCn1c(SCCN2CCCCC2)nc2c1c(=O)n(C)c(=O)n2C	-	0	0	0	0	0	-	-
O=C1C(Cl)=C(Nc2ccccc2)C(=O)c2ccccc21	0	0	0	0	0	0	-	-
COC(=O)CC#C[C@H](C)[C@@H](NS(C)(=O)=O)C(C)(C)COCc1ccccc1	-	-	0	0	-	-	-	-
Nc1c(C(=O)Nc2ccccc2F)sc2nc(Cc3ccccc3)cc(C(F)(F)F)c12	0	111.3	0	0	0	0	0	0
Cc1ccc(CNC(=O)COC(=O)Cn2nc(C)c([N+](=O)[O-])c2C)cc1	0	46	0	0	0	0	0	31
O=C(Nc1nccs1)c1sc2ccccc2c1Cl	0	0	0	0	0	0	-	-
O=C(OCc1ccc([N+](=O)[O-])cc1)c1cnc(Cl)c(Cl)c1	0	0	0	0	0	0	-	-
Cc1ccsc1C1C(C#N)=C(N)Oc2n[nH]c(C)c21 (centres undefined)	0	28.7	0	0	0	0	0	0
CCCCNc1ccc2c(c1)OC[C@H](CC(C)C)NS2(=O)=O	-	-	0	0	-	-	-	-
Cc1ccc(C)c(C(=O)Cn2ncc(Cl)c(Cl)c2=O)c1	0	0	0	0	0	0	-	-
O=C(Cn1ncc(Cl)c(Cl)c1=O)N1CCN(S(=O)(=O)c2ccc3ccccc3c2)CC1	0	50	0	0	0	0	24	51
CCS(=O)(=O)c1ccc2oc(Nc3cccc(OC)c3)nc2c1	0	31	0	0	0	0	0	0
O=C(COC(=O)[C@H](Cc1ccccc1)NC(=O)c1ccco1)NCc1ccccc1	0	29.3	0	0	0	0	0	0
CC(C)(C)OC(=O)NN1CC(=O)N2Cc3[nH]c4ccccc4c3C[C@H]2C1=O	0	0	0	0	0	0	-	-
CC(C)(C)C(=O)COC(=O)c1ccc2c(c1)C(=O)N(Cc1ccco1)C2=O	0	37	0	0	0	0	0	0
CC(C)(C)n1nnnc1C(c1ccccc1)N1CCN(c2ncccc2C(F)(F)F)CC1 (centres undefined)	-	-	0	0	-	0	-	-
Cc1ccccc1C(=O)N(C)[C@H]1C[C@H]2c3[nH]c4c(-c5ccccc5)cccc4c3CCN2C(=O)[C@H]1[C@H](C)O	-	-	0	0	-	-	-	-
CC1(Oc2ccc(F)cc2)CCN(Cc2ccccc2OC(F)F)C1 (centres undefined)	-	0	0	0	0	0	-	-
OCCNc1nc(-c2cccnc2)nc2ccccc12	0	0	0	0	0	0	-	-
CC(=O)Nc1nc(C2CC2)cc(-c2ccccc2)c1C#N	0	35	0	0	0	0	0	0
COCC(=O)Oc1cc(-c2ccc(C)cc2C)c(OC(=O)COC)c(-c2ccc(C)cc2C)c1	-	30.4	0	0	0	0	0	0
O=C1OCCC1Sc1nc2cc(Cl)ccc2n1Cc1ccccc1 (centres undefined)	0	48	0	0	0	0	0	33
Cc1ccc(C)c(NC(=O)COC(=O)c2cccc3c2C(=O)c2ccccc2C3=O)c1	0	33.2	0	0	0	0	0	0
SMILES	Beta2AR agonist	MC4R antag cAMP	TAAR1 agonist	TAAR1 antagonist	MC4R ag barr	m5-HT2A agonist	cAMP nonselect	MC4R cAMP antag
CC1(C(=O)N2CCC(CO)(Cc3cccc(C(F)(F)F)c3)CC2)CC1	0	29.8	0	0	0	0	0	0
Cn1c(C2CCCCC2)nc2c1c(=O)[nH]c(=O)n2Cc1ccccc1	0	34	0	0	0	0	0	0
Cc1[nH]c(=O)[nH]c(=O)c1CCSSCCc1c(C)[nH]c(=O)[nH]c1=O	-	-	0	0	-	-	-	-
C/C(=N\NS(=O)(=O)c1ccc(C)cc1)c1cc2ccccc2oc1=O	0	29.6	0	0	0	0	0	0
Nc1nc2c(ncn2[C@@H]2O[C@H](C(=O)NCC3CCCCC3)[C@@H](O)[C@H]2O)c(=O)[nH]1	-	-	0	0	-	-	-	-
O=C(CCN1C(=O)CSc2ccccc21)Nc1cccc(C(F)(F)F)c1	0	0	0	0	0	0	-	-
C=C(C)C1CC=C(C)/C(=N/NC(=O)COc2ccccc2Cl)C1 (centres undefined)	0	33.5	0	0	0	0	0	0
CCN(CC)CCNC(=O)c1ccc(NC(=O)c2cn(-c3ccccc3)nc2-c2cccs2)cc1	0	0	0	0	0	0	-	-
CCCCNC(=O)C1(C)CCCCCN1Cc1cccc2c(OC)cc(C(=O)OCC)cc12 (centres undefined)	-	30	0	0	0	0	0	0
Cc1cc(/C=C2/NC(=O)N(Cc3ccccc3F)C2=O)c(C)n1C	0	34.9	0	0	0	0	0	0
CCCOc1ccc(N2C(=O)CC(SC(=NCC)NCC)C2=O)cc1 (centres undefined)	0	0	0	0	0	0	-	-
O=C(Nc1ccn(Cc2c(F)c(F)cc(F)c2F)n1)c1ccc(COc2ccccc2Cl)cc1	0	0	-	-	0	0	-	-
Cc1ccc(C)c(Cn2c(C)nc3c(sc(=S)n3-c3ccccc3)c2=O)c1	0	31	0	0	0	0	0	0
O=C(Cn1ncc(Cl)c(Cl)c1=O)NC(=O)NC1CCCCC1	0	38.2	0	0	0	0	36.5	67.4
COc1ccc(NC(=O)Cn2c(CCC(=O)O)ccc2-c2ccccc2)cc1	0	0	0	0	0	0	-	-
COc1cc(C(=S)N2CCOCC2)ccc1OC(=O)c1cccc(C)c1	0	0	0	0	0	0	-	-
CN(C)C(=O)COC(=O)[C@H](Cc1ccccc1)NC(=O)c1ccco1	0	28.7	0	0	0	0	13.8	0
C[C@@H]1CCCCO[C@@H](CN(C)C(=O)Nc2ccc(C(F)(F)F)cc2)[C@@H](C)CN([C@H](C)CO)C(=O)c2cc(NS(=O)(=O)c3ccc(Cl)cc3)ccc2O1	-	-	0	0	-	-	-	-
Cc1ccccc1OCC1Cn2c(nc3c2c(=O)n(C)c(=O)n3C)O1 (centres undefined)	0	0	0	0	0	0	-	-
